In series [1] the test system is Rattus norvegicus. Put plainly: AUC (0 to t) in Sprague-Dawley rat assessed as Tizoxanide level at 30 mg/kg, po administered as single dose. Format: ADME, organism-based. Particulars: in vivo. An outline of the steps:
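Plasma tizoxanide and tizoxanide glucuronide were measured and PK parameters derived. AUCs were dose-corrected to 30 mg/kg for bioavailability.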

In series [2] the test system is Rattus norvegicus. Put plainly: Toxicity in Sprague-Dawley rat assessed as erosions in stomach at 75 mg/kg administered as oral gavage qd for 28 consecutive days followed by 2 weeks recovery period by microscopic method. The format is organism-based. Particulars: in vivo, 336 h. The essentials:
(§1)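 Sub-acute study in Sprague-Dawley rats dosed orally with a suspension at 10, 30 and 75 mg/kg once daily for 28 consecutive days. Four groups of up to 30 rats each (15M/15F).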

The subject of series [3] is Rattus norvegicus. Put plainly: Toxicity in Sprague-Dawley rat assessed as eosinophilic cytoplasmic bodies in leukocytes of duodenum at 75 mg/kg administered as oral gavage qd for 28 consecutive days followed by 2 weeks recovery period by microscopic method. Format: organism-based. Particulars: in vivo, 336 h. An outline of the steps: as §1
For series [4], the system named is Canis familiaris. Put plainly: Toxicity in Beagle dog assessed as effect on coagulation up to 25 mg/kg, po administered as gelatin capsule once daily for 28 days measured on day 29. Format: organism-based, Canis lupus familiaris. Particulars: in vivo, 672 h. An outline of the steps:
(§2)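 Sub-acute study in Beagle dogs dosed orally by gelatin capsule at 5, 15 and 25 mg/kg once a day for 28 consecutive days.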

The subject of series [5] is Canis familiaris. Put plainly: Toxicity in Beagle dog assessed as decrease in cholesterol level up to 25 mg/kg, po administered as gelatin capsule once daily for 28 days measured on day 29. Format: organism-based, Canis lupus familiaris. Particulars: in vivo, 672 h. An outline of the steps: as §2
In series [6] the test system is Canis familiaris. Description: Toxicity in Beagle dog assessed as gross necropsy up to 25 mg/kg, po administered as gelatin capsule once daily for 28 days followed by two weeks of recovery period. Particulars: in vivo, 672 h. The format is organism-based, Canis lupus familiaris. The essentials:
as §2

For series [7], the system named is Canis familiaris. Put plainly: Drug metabolism in Beagle dog assessed as tizoxanide level in plasma administered orally as gelatin capsule once daily for 28 days measured on day 1 and 29. Format: ADME, Canis lupus familiaris. The conditions noted are these: po, 672 h. An outline of the steps: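 Beagle dogs received the drug orally in a single gelatin capsule at 5, 15 or 25 mg/kg once daily for 28 consecutive days in a sub-acute toxicity study assessing systemic exposure.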

Series [8] concerns Canis familiaris. Description: Toxicity in Beagle dog administered orally as gelatin capsule once daily for 28 days. Details: species or system Canis lupus familiaris. Particulars: in vivo, po, 672 h. The essentials:
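Sub-acute study in Beagle dogs: 5, 15 or 25 mg/kg/day given orally in a single gelatin capsule once a day for 28 consecutive days to assess systemic exposure and toxicity, with NOAEL determination.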

Molecules are shown by their SMILES.

As a reminder, the NOAEL is the highest tested level that showed no adverse finding. Take `CC(C)(C)[C@H](N)C(=O)Oc1ccccc1C(=O)Nc1ncc([N+](=O)[O-])s1.Cl`: the AUCt in the series on Rattus norvegicus [1] turned out to be 3120 ng·h/mL. For the same compound, the Activity result in the series on Rattus norvegicus [2] was “Non-Toxic”; in the series on Rattus norvegicus [3], “Non-Toxic”; in the series on Canis familiaris [4], “Non-Toxic”; with Canis familiaris [5], “Toxic”; in the series with Canis familiaris [6], “Non-Toxic”. The Drug metabolism result in the series with Canis familiaris [7] is on record as “Dose-dependent effect”. In the series with Canis familiaris [8], this compound showed a no observed adverse effect level (NOAEL) of 25 mg/kg/day.
